ChEMBL document CHEMBL1765038, “Cytotoxic and anti-inflammatory cembranoids from the Vietnamese soft coral Lobophytum laevigatum” (Bioorg Med Chem, 2011)
Calls of active or inactive are those of the source. No cut-off for these calls is given here.

How the values were obtained:
HL-60 = test: Cytotoxicity against human HL60 cells by MTT assay; format: functional, cell-based
How it was run: (§1)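 MTT colorimetric assay on human cancer cell lines (leukemia HL-60, lung A549, colon HCT-116, breast MCF-7) obtained from the Korea Cell Line Bank; values reported as IC50.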

A549 = test: Cytotoxicity against human A549 cells by MTT assay; format: functional, cell-based; how it was run: as §1
HCT-116 = test: Cytotoxicity against human HCT116 cells by MTT assay; format: functional, cell-based; how it was run: as §1
MCF7 = test: Cytotoxicity against human MCF7 cells by MTT assay; format: functional, cell-based; how it was run: as §1
[1] = Inhibition of TNF-alpha-induced NF-kappaB transcriptional activity in human HepG2 cells pretreated for 1 hr by luciferase reporter gene assay; format: cell-based
How it was run: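 Hep-G2 cells seeded at 2 × 10^5 per well, grown 24 h, then transfected (Lipofectamine LTX) with a firefly luciferase reporter under a minimal CMV promoter with tandem NF-κB response elements. Cells pretreated 1 h with vehicle (DMSO) or compound (0.1, 1, 10 µM), then 10 ng/mL TNFα for 1 h. Lysates read for luminescence. Unstimulated cells as negative control, PDTC 10 µM as positive control. Mean ± SD, n = 6; IC50 derived.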

HepG2 [2] = test: Inhibition of NF-kappaB-induced COX2 mRNA expression in TNF-alpha-stimulated human HepG2 cells at 1 to 9 uM pretreated for 1 hr by RT-PCR; format: cell-based
How it was run: (§2)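 Hep-G2 cells pretreated with or without compound for 1 h, then exposed to 10 ng/mL TNFα for 6 h. Total mRNA isolated from cell pellets. COX-2 and iNOS transcripts quantified by RT-PCR, with primer specificity checked by gel electrophoresis and melting-curve analysis.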

HepG2 [3] = test: Inhibition of NF-kappaB-induced iNOS mRNA expression in TNF-alpha-stimulated human HepG2 cells at 1 to 9 uM pretreated for 1 hr by RT-PCR; format: cell-based; how it was run: as §2
HepG2 [4] = test: Cytotoxicity against human HepG2 cells at 0.1 to 10 uM; format: cell-based; conditions: hepg2, 10 µM
How it was run: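 Hep-G2 viability measured by MTT assay at the concentrations used in the NF-κB reporter and mRNA experiments.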

SMILES	IC50 (HL-60)	IC50 (A549)	IC50 (HCT-116)	IC50 (MCF7)	IC50 [1]	inhibition (HepG2 [2])	inhibition (HepG2 [3])	Activity (HepG2 [4])	Activity (HL-60)	Activity (A549)	Activity (HCT-116)	Activity (MCF7)
COC(=O)[C@@]12CC(=O)[C@@H](C(C)C)CC(=O)[C@@H](C)CCC[C@@H](C)CC(=O)C1CC(C)=C1C2/C=C(\C)CCC2OC(CC[C@]2(C)OC(C)=O)[C@](C)(O)C[C@H]1O (stereo partly drawn) [XIMAOLIDE F]	9 µM	28.4 µM	16.4 µM	> 40 µM	6.9 µM	Dose-dependent effect	Dose-dependent effect	Non-toxic	–	–	–	–
C/C1=C/[C@]2(O)OC[C@@]3(C)O[C@]32CC[C@](C)(O)/C=C/C[C@@](C)(O)[C@@H](O)CC1	–	–	–	–	–	–	–	–	inactive	inactive	inactive	inactive
C/C1=C\[C@]2(O)OC[C@@]3(C)O[C@]32CC[C@](C)(O)/C=C/C[C@@]2(C)O[C@H]2CC1	–	–	–	–	–	–	–	–	inactive	inactive	inactive	inactive
O=C1c2c(O)ccc(O)c2C(=O)c2c(NCCNCCO)ccc(NCCNCCO)c21 [MITOXANTRONE]	7.9 µM	–	7.2 µM	–	–	–	–	–	–	–	–	–
COC(=O)[C@@]12CC(=O)[C@@H](C(C)C)CC(=O)[C@@H](C)CCC[C@@H](C)CC(=O)[C@@H]1CC(C)=C1[C@@H]3C[C@@](C)(O)[C@H](CC[C@@H](C)C(=O)CC/C(C)=C/[C@H]12)O3 [METHYL TORTUOATE B]	25.8 µM	24.4 µM	19.7 µM	> 40 µM	6.7 µM	Dose-dependent effect	Dose-dependent effect	Non-toxic	–	–	–	–
COC(=O)[C@]12CC(=O)[C@H](C(C)C)CC(=O)[C@H](C)CCC[C@H](C)CC(=O)[C@H]1CC(C)=C1C[C@H](OC(C)=O)[C@](C)(O)[C@H]3CC[C@@](C)(O)[C@H](CC/C(C)=C/[C@@H]12)O3 [NYALOLIDE]	28.1 µM	28.7 µM	17.5 µM	35.5 µM	–	–	–	–	–	–	–	–
COC(=O)/C1=C\C=C(\C(C)C)CCC2=CCC[C@](C)(OC2=O)[C@@H](OC(C)=O)CC1 [EMBLIDE]	38.8 µM	> 40 µM	> 40 µM	> 40 µM	–	–	–	–	–	–	–	–
C/C1=C\[C@@H]2O[C@@H](O)[C@@]3(C)O[C@@]23CC/C(C)=C/CC[C@@]2(C)O[C@H]2CC1 [LAEVIGATOL A]	–	–	–	–	9.4 µM	Dose-dependent effect	Dose-dependent effect	Non-toxic	inactive	inactive	inactive	inactive
C=C1CO[C@H]2/C=C(\C)CC[C@@H]3O[C@]3(C)CC/C=C(\C)CC[C@@]12O [LAEVIGATOL B]	–	–	–	–	9.7 µM	Dose-dependent effect	Dose-dependent effect	Non-toxic	inactive	inactive	inactive	inactive
CC1=C2CC/C(C)=C/CC[C@@]3(C)O[C@H]3CC[C@](C)(O)/C=C/2OC1=O	–	–	–	–	–	–	–	–	inactive	inactive	inactive	inactive
CC1=C2CC/C(C)=C/CC[C@]3(C)O[C@H]3CC/C(C)=C/[C@@H]2OC1=O [SARCOPHINE]	34.7 µM	> 40 µM	> 40 µM	> 40 µM	–	–	–	–	–	–	–	–
